Assay results from ChEMBL document CHEMBL1914423, “New imidazo[2,1-b]thiazole derivatives: synthesis, in vitro anticancer evaluation, and in silico studies” (Eur J Med Chem, 2011).

Experiments:
Format in all cases: functional
[1] = Anticancer activity against human Hs 578T cells after 48 hrs by SRB assay
Outline: (§1)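 NCI five-dose screen. Cells in RPMI 1640 with 5% FBS and 2 mM L-glutamine, seeded at 5000–40,000 cells/well according to doubling time, then pre-incubated 24 h at 37 °C in 5% CO2. Drugs dissolved in DMSO, five concentrations by 10-fold or 1/2-log dilution. Cells fixed with TCA, SRB-stained, A515 read. IC50 solved from [(Ti−Tz)/(C−Tz)]×100 = 50.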

[2] = tested on: A498; test: Anticancer activity against human A498 cells after 48 hrs by SRB assay; conditions: A498, 48 h; outline: as §1
[3] = tested on: COLO 205; test: Anticancer activity against human COLO205 cells after 48 hrs by SRB assay; conditions: COLO 205, 48 h; outline: as §1
[4] = tested on: HOP-92; test: Anticancer activity against human HOP92 cells after 48 hrs by SRB assay; conditions: HOP-92, 48 h; outline: as §1
[5] = tested on: NCI/ADR-RES; test: Anticancer activity against human NCI/ADR-RES cells after 48 hrs by SRB assay
[6] = tested on: LOX IMVI; test: Anticancer activity against human LOXIMVI cells after 48 hrs by SRB assay; outline: as §1
[7] = tested on: SR; test: Anticancer activity against human SR cells after 48 hrs by SRB assay
Outline: (§2)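 NCI-60 five-dose mode: cells in RPMI 1640 with 5% FBS and 2 mM glutamine, plated at 5000–40,000 cells/well, and preincubated 24 h, with time-zero plates TCA-fixed. Drug given at five concentrations (10-fold or ½-log serial dilutions). Cold TCA fixation 60 min at 4 °C, SRB stain, Tris solubilization, A515. IC50 taken where [(Ti−Tz)/(C−Tz)]×100 = 50.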

[8] = tested on: OVCAR-8; test: Anticancer activity against human OVCAR8 cells after 48 hrs by SRB assay; conditions: OVCAR-8, 48 h
[9] = tested on: MCF7; test: Anticancer activity against human MCF7 cells after 48 hrs by SRB assay; conditions: MCF7, 48 h; outline: as §1
[10] = tested on: HCT-116; test: Anticancer activity against human HCT116 cells after 48 hrs by SRB assay; conditions: HCT-116, 48 h; outline: as §1
[11] = tested on: U-251; test: Anticancer activity against human U251 cells after 48 hrs by SRB assay; conditions: U-251, 48 h; outline: as §2
[12] = tested on: SK-MEL-28; test: Anticancer activity against human SK-MEL-28 cells after 48 hrs by SRB assay; conditions: SK-MEL-28, 48 h
[13] = tested on: SNB-75; test: Anticancer activity against human SNB75 cells after 48 hrs by SRB assay; conditions: SNB-75, 48 h
[14] = tested on: UACC-257; test: Anticancer activity against human UACC257 cells after 48 hrs by SRB assay; conditions: UACC-257, 48 h; outline: as §2
[15] = tested on: HOP-62; test: Anticancer activity against human HOP62 cells after 48 hrs by SRB assay; conditions: HOP-62, 48 h; outline: as §1
[16] = tested on: SW-620; test: Anticancer activity against human SW620 cells after 48 hrs by SRB assay; conditions: SW-620, 48 h; outline: as §2
[17] = tested on: TK-10; test: Anticancer activity against human TK10 cells after 48 hrs by SRB assay; conditions: TK-10, 48 h; outline: as §2
[18] = tested on: SN12C; test: Anticancer activity against human SN12C cells after 48 hrs by SRB assay
[19] = tested on: SF-295; test: Anticancer activity against human SF295 cells after 48 hrs by SRB assay; conditions: SF-295, 48 h
[20] = tested on: HCC 2998; test: Anticancer activity against human HCC2998 cells after 48 hrs by SRB assay; conditions: HCC 2998, 48 h; outline: as §1
[21] = tested on: Malme-3M; test: Anticancer activity against human MALME-3M cells after 48 hrs by SRB assay; outline: as §1
[22] = tested on: CAKI-1; test: Anticancer activity against human Caki1 cells after 48 hrs by SRB assay; conditions: CAKI-1, 48 h; outline: as §1
[23] = tested on: ACHN; test: Anticancer activity against human ACHN cells after 48 hrs by SRB assay; outline: as §1
[24] = tested on: UO-31; test: Anticancer activity against human UO31 cells after 48 hrs by SRB assay; conditions: UO-31, 48 h; outline: as §2
[25] = tested on: DU-145; test: Anticancer activity against human DU145 cells after 48 hrs by SRB assay; conditions: DU-145, 48 h; outline: as §1
[26] = tested on: OVCAR-3; test: Anticancer activity against human OVCAR3 cells after 48 hrs by SRB assay; conditions: OVCAR-3, 48 h
[27] = tested on: NCI-H522; test: Anticancer activity against human NCI-H522 cells after 48 hrs by SRB assay; conditions: NCI-H522, 48 h
[28] = tested on: RPMI-8226; test: Anticancer activity against human RPMI8226 cells after 48 hrs by SRB assay; conditions: RPMI-8226, 48 h
[29] = tested on: A549; test: Anticancer activity against human A549 cells after 48 hrs by SRB assay; conditions: A549, 48 h; outline: as §1
[30] = read-out: LC50 (the source's name)

## O=C(NCCNc1nccc(-c2c(-c3cccc(O)c3)nc3sccn23)n1)Nc1cccc(C(F)(F)F)c1
[1]
  GI50: 3.56 µM
  TGI: 17.8 µM
[1]; [30]
  CC50: > 100 µM
[2]
  GI50: 7.33 µM
  TGI: 32.6 µM
[2]; [30]
  CC50: > 100 µM
[3]
  GI50: 3.36 µM
  TGI: 12 µM
[3]; [30]
  CC50: 59.5 µM
[4]
  GI50: 2.19 µM
  TGI: 9.38 µM
[4]; [30]
  CC50: > 100 µM
[5]
  GI50: 26.9 µM
  TGI: > 100 µM
[5]; [30]
  CC50: > 100 µM
[6]
  GI50: 4.05 µM
  TGI: 26.2 µM
[6]; [30]
  CC50: > 100 µM
[7]
  GI50: 6.08 µM
  TGI: 40 µM
[7]; [30]
  CC50: > 100 µM
[8]
  GI50: 3.56 µM
  TGI: 11 µM
[8]; [30]
  CC50: 37.6 µM
[9]
  GI50: 3.57 µM
  TGI: 16 µM
[9]; [30]
  CC50: 78.1 µM
[10]
  GI50: 3.58 µM
  TGI: 11.5 µM
[10]; [30]
  CC50: 74.3 µM
[11]
  GI50: 4.95 µM
  TGI: 23.6 µM
[11]; [30]
  CC50: > 100 µM
[12]
  GI50: 2.68 µM
  TGI: 10 µM
[12]; [30]
  CC50: 62.2 µM
[13]
  GI50: 2.5 µM
  TGI: 12.7 µM
[13]; [30]
  CC50: 62.5 µM
[14]
  GI50: 2.51 µM
  TGI: 6.94 µM
[14]; [30]
  CC50: 59.8 µM
[15]
  GI50: 8.33 µM
  LC50 (concentration killing 50% of starting cells): 61 µM
  TGI: 23.4 µM
[16]
  GI50: 3.84 µM
  TGI: 13.4 µM
[16]; [30]
  CC50: 64.5 µM
[17]
  GI50: 3.66 µM
  TGI: 11.1 µM
[17]; [30]
  CC50: 94.5 µM
[18]
  GI50: 3.42 µM
  TGI: 20 µM
[18]; [30]
  CC50: > 100 µM
[19]
  GI50: 4.16 µM
  TGI: 29.7 µM
[19]; [30]
  CC50: > 100 µM
[20]
  GI50: 2.68 µM
  TGI: 5.77 µM
[20]; [30]
  CC50: 74.9 µM
[21]
  GI50: 2.09 µM
  TGI: 7.3 µM
[21]; [30]
  CC50: 50.7 µM
[22]
  GI50: 14.2 µM
  TGI: 50.5 µM
[22]; [30]
  CC50: > 100 µM
[23]
  GI50: 5.79 µM
  TGI: 45.7 µM
[23]; [30]
  CC50: > 100 µM
[24]
  GI50: 3.25 µM
  TGI: 16.8 µM
[24]; [30]
  CC50: 98.1 µM
[25]
  GI50: 5.37 µM
  TGI: 30 µM
[25]; [30]
  CC50: > 100 µM
[26]
  GI50: 5.52 µM
  TGI: 22.7 µM
[26]; [30]
  CC50: 87.3 µM
[27]
  GI50: 2.11 µM
  TGI: 5 µM
[27]; [30]
  CC50: 20.9 µM
[28]
  GI50: 2.52 µM
  LC50: > 100 µM
  TGI: 5.46 µM
[29]
  GI50: 2.98 µM
  LC50 (concentration giving 50% net tumour cell kill): > 100 µM
  TGI: 8.44 µM
